Measured values from ChEMBL document CHEMBL1123866, “Benzimidazole derivatives with atypical antiinflammatory activity” (J Med Chem, 1987).

What follows are molecules tested on Rattus norvegicus (assay: Anti-inflammatory activity (% inhibition of paw swelling)in rat adjuvant arthritis model at 25 mg/kg oral dose). Conditions: not given.
Format: functional
How it was run: (§1)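 Rats, ten per group, were dosed orally with a suspension in 1% acacia in distilled water, starting immediately after adjuvant injection and then once daily for 14 days in total. Foot volume of the noninjected hind paw was measured by mercury displacement to the lateral malleolus 24 h after the final dose. Percent inhibition of swelling was calculated against untreated arthritic controls.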

SMILES	inhibition in vivo at 25 mg/kg [%]
O=S(=O)(c1nc2cc(Cl)ccc2[nH]1)C(F)(F)C(F)(F)C(F)(F)F	0
CCS(=O)(=O)c1nc2cc(C)ccc2[nH]1	17
COC(=O)c1ccc2[nH]c(S(=O)(=O)CC(F)(F)F)nc2c1	11
O=S(=O)(CC(F)(F)F)c1nc2cc(F)ccc2[nH]1	43
Cc1cc2nc(S(=O)(=O)CC(F)(F)F)[nH]c2cc1C	18
O=S(=O)(c1nc2cc(Cl)ccc2[nH]1)C(F)(F)C(F)(F)F	0
O=S(=O)(CC(F)(F)F)c1nc2ccccc2[nH]1	52
O=S(=O)(CC(F)(F)F)c1nc2cc(C(F)(F)F)ccc2[nH]1	0
O=S(=O)(CC(F)(F)F)c1nc2cc(Cl)ccc2[nH]1	28
CCc1ccc2[nH]c(S(=O)(=O)CC(F)(F)F)nc2c1	34
O=S(=O)(CC(F)(F)F)c1nc2cc(Cl)c(Cl)cc2[nH]1	24
Cc1ccc2[nH]c(S(=O)(=O)C(F)(F)C(F)(F)F)nc2c1	8
CC(C)Cc1ccc(C(C)C(=O)O)cc1 (stereo not drawn) [IBUPROFEN]	73
Cc1cc2[nH]c(S(=O)(=O)CC(F)(F)F)nc2cc1F	44
Cc1ccc2[nH]c(S(=O)(=O)CC(F)(F)F)nc2c1	52
CCCc1ccc2[nH]c(S(=O)(=O)CC(F)(F)F)nc2c1	0

What follows are molecules tested on Rattus norvegicus (assay: Antiinflammatory activity was evaluated for the compound in rat adjuvant arthritis model and the percent of inhibition was determined at 1 mg/kg dose administered orally). Conditions: po, read-out: Inhibition.

SMILES	inhibition in vivo at 1 mg/kg [%]
COc1ccc2c(c1)c(CC(=O)O)c(C)n2C(=O)c1ccc(Cl)cc1 [INDOMETHACIN]	69

What follows are molecules tested on Rattus norvegicus (assay: Antiinflammatory activity was evaluated for the compound in rat adjuvant arthritis model and the percent of inhibition was determined at 50 mg/kg dose administered orally). Conditions: route oral.
Format: functional
How it was run: as §1

SMILES	inhibition in vivo at 50 mg/kg [%]
Cc1ccc2[nH]c(S(=O)(=O)CC(F)(F)F)nc2c1	72
